Measurements: article PMC12306972 (Analytical and bioanalytical chemistry, 2023)

Biological target: EcCATI (type I chloramphenicol acetyltransferase) (Escherichia coli, UniProt P62577)
Test: Direct ESI-MS
Type: binding
Settings: for Cooperativity factor α: second ligand of the same type binding to EcCATI:1Ligand; for Cooperativity factor β: third ligand of the same type binding to EcCATI:2Ligands
How it was run: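 Recombinant E. coli type I CAT (Rosetta2 BL21 DE3; heat step, anion-exchange, gel filtration) desalted into 200 mM ammonium acetate pH ~7.0 and mixed with ligand freshly prepared in the same buffer. Trimer at ~10 μM final, with the protein:ligand ratio varied by ligand. Nano-ESI on a Q-TWIMS-TOF under native-preserving settings. Bound/free abundance ratios were fitted to a stepwise three-site model giving intrinsic Kd, α and β. Values are mean ± SD.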

Sequence of EcCATI (type I chloramphenicol acetyltransferase) (P62577 whole entry, looked up): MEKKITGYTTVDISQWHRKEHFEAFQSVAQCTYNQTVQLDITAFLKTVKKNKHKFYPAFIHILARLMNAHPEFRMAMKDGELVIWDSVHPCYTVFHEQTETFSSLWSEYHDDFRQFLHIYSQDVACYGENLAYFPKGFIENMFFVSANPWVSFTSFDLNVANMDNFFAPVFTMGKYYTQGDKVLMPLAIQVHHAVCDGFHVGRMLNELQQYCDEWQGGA

Row | Structure (SMILES) | Cooperativity factor α | Cooperativity factor β
1 | O=C(N[C@H](CO)[C@H](O)c1ccc([N+](=O)[O-])cc1)C(Cl)Cl [Chl, chloramphenicol] | 0.5 | 0.2
2 | CCSCCNC(=O)CCNC(=O)[C@H](O)C(C)(C)COP(=O)(O)OP(=O)(O)OC[C@H]1O[C@@H](n2cnc3c(N)ncnc32)[C@H](O)[C@@H]1OP(=O)(O)O [S-Et-CoA, S-ethyl-CoA] | 0.8 | 0.5
